Results on five compounds are retold here after ChEMBL document CHEMBL1156577, “Moromycins A and B, isolation and structure elucidation of C-glycosylangucycline-type antibiotics from Streptomyces sp. KY002” (2008).

One experiment relates to L1210. Description: Cytotoxicity against cultured mouse L1210 cells.
A further experiment deals with NCI-H460. Description: Cytotoxicity against human H460 cells after 48 hrs by SRB assay. It counts as functional. As to conditions: NCI-H460, 48 h; for CC50: read-out: LC50 (the source's name). The method in brief: (§1)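 In vitro: human lung H-460 and human breast MCF-7 cell lines exposed to drugs for 48 h. Growth read by sulforhodamine B (SRB) staining.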
Background: In SRB staining, fixed cells bind dye roughly in proportion to their protein.

The test system of a further experiment is MCF7. Put plainly: Cytotoxicity against human MCF7 cells after 48 hrs by SRB assay. As to conditions: MCF7, 48 h; for CC50: read-out: LC50 (the source's name). The experiment is classed as functional. The gist of the method: as §1

Each structure is given as a SMILES string. In brackets after ≈: the same amount, converted by molar mass.

Consider `CC[C@@]1(O)C[C@H](O[C@H]2C[C@H](N(C)C)[C@H](O[C@H]3C[C@H](O)[C@H](O[C@H]4CCC(=O)[C@H](C)O4)[C@H](C)O3)[C@H](C)O2)c2c(cc3c(c2O)C(=O)c2c(O)cccc2C3=O)[C@H]1C(=O)OC` [ACLARUBICIN], for which the ID50 in the experiment on L1210 was determined as 0.12 µg/mL (≈ 0.148 µM).

As to `CC[C@@]1(O)C[C@H](O[C@H]2C[C@H](N(C)C)[C@H](O[C@H]3C[C@@H]4O[C@H]5CC(=O)[C@@H](C)O[C@H]5O[C@@H]4[C@H](C)O3)[C@H](C)O2)c2c(cc3c(c2O)C(=O)c2c(O)cccc2C3=O)[C@H]1C(=O)OC` [ACLACINOMYCIN B], in the experiment with L1210, the ID50 is 0.24 µg/mL (≈ 0.296 µM).

Turning to `C[C@@H]1O[C@@H](O[C@H]2CC[C@H](O[C@@]3(C)CC(=O)c4c(ccc5c4C(=O)c4ccc([C@H]6C[C@H]7O[C@H]8CC(=O)[C@H](C)O[C@H]8O[C@@H]7[C@@H](C)O6)c(O)c4C5=O)C3)O[C@H]2C)C=CC1=O` [MOROMYCIN A], in the experiment with NCI-H460, growth was halved (GI50) at 18.7 µM, total growth inhibition (TGI) required 51.2 µM and the CC50 was found to be 69.1 µM. Further, in the experiment on MCF7, the GI50 – broadly, the concentration giving 50% growth inhibition – turned out to be 25.1 µM; total growth inhibition (TGI) required 38.9 µM; the CC50 was 55 µM.

Turning to `C[C@@H]1O[C@@H](O[C@H]2CC[C@H](O[C@@]3(C)CC(=O)[C@]4(O)C5=C(C=C[C@]4(O)C3)C(=O)c3c(ccc([C@H]4C[C@H]6O[C@H]7CC(=O)[C@H](C)O[C@H]7O[C@@H]6[C@@H](C)O4)c3O)C5=O)O[C@H]2C)C=CC1=O` [SAQUAYAMYCIN B], in the experiment with NCI-H460, it took 12.2 µM to inhibit growth by half (GI50), net growth stopped (TGI) at 26.5 µM and the CC50 worked out at 34.3 µM. Also, in the experiment on MCF7, the GI50 came to 15.2 µM, net growth stopped (TGI) at 21.3 µM and the CC50 is 28.1 µM.

In the case of `C[C@@H]1O[C@H]2O[C@@H]3[C@@H](C)O[C@@H](c4ccc5c(c4O)C(=O)c4ccc6c(c4C5=O)C(=O)C[C@](C)(O)C6)C[C@H]3O[C@H]2CC1=O` [MOROMYCIN B], in the experiment on NCI-H460, the GI50 was 4.1 µM; the TGI (as a rule, the concentration giving total growth inhibition) turned out to be 14.1 µM; the CC50 was 52.3 µM. For the same compound, in the experiment with MCF7, it took 5.6 µM to inhibit growth by half (GI50), the TGI is 9.2 µM and the CC50 was found to be 16.3 µM.
